Our source for the ΔTm and EC50 values is ChEMBL document CHEMBL1143869, “Amide bond direction modulates G-quadruplex recognition and telomerase inhibition by 2,6 and 2,7 bis-substituted anthracenedione derivatives” (Bioorg Med Chem, 2008).

SMILES strings stand for the structures.

The species entered for experiment [1] is Homo sapiens. The experiment can be described thus: Binding affinity to human telomeric G-quadraflex assessed as thermal stability at 1 uM by FRET assay. The procedure, abridged:
(§1)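 Human telomeric (GGGTTA)4 oligonucleotide labelled with fluorescein at the 5'-end and MethylRed quencher at the 3'-end, folded into an intramolecular G-quadruplex in 50 mM potassium phosphate buffer, pH 7.4. Fluorescence melting was run on a Roche Light Cycler (excitation 488 nm, emission 520 nm) without and with ligand. Stabilisation was taken as the increase in melting temperature.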

The species named for experiment [2] is Homo sapiens. The experiment can be described thus: Binding affinity to human telomeric G-quadraflex assessed as thermal stability at 10 uM by FRET assay. The essentials: as §1
A short description of experiment [3]: Inhibition of human telomerase in JR8 cells by TRAP assay. Type of experiment: cell-based. The essentials:
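Modified TRAP assay. Telomerase source was supernatant of JR8 cell lysate (13000 rpm, 30 min, 4 °C). The 50 µl reaction held 50 µM dNTPs, 0.2 µg labelled TS, 0.1 µg ACX return primer, 500 ng protein extract, 2 U Taq and a TSNT internal control with NT primer, with or without drug at increasing concentrations. Telomerase was inactivated at 85 °C for 5 min. PCR ran 25 cycles (94/65/72 °C, 30 s each). Products were resolved on a 2% agarose gel and stained with ethidium bromide.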

Take `NCCNC(=O)c1ccc2c(c1)C(=O)c1ccc(C(=O)NCCN)cc1C2=O`: the ΔTm in the experiment listed under Homo sapiens [1] was found to be 2 °C; in the experiment filed under Homo sapiens [2], 10 °C. In addition, in experiment [3], the EC50 was 5.2 µM.
On to `NCCC(=O)Nc1ccc2c(c1)C(=O)c1cc(NC(=O)CCN)ccc1C2=O`, for which the ΔTm in the experiment filed under Homo sapiens [1] amounted to 11.3 °C; in the experiment listed under Homo sapiens [2], 27.3 °C. In experiment [3], this compound came in with an EC50 of 1.2 µM.
The matching figures for `O=C(NCCN1CCCC1)c1ccc2c(c1)C(=O)c1ccc(C(=O)NCCN3CCCC3)cc1C2=O`: 1.8 °C, 10.8 °C and 10.4 µM.
The matching figures for `NCCC(=O)Nc1ccc2c(c1)C(=O)c1ccc(NC(=O)CCN)cc1C2=O`: 9.1 °C, 18.1 °C and 1.2 µM.
The matching figures for `NCCNC(=O)c1ccc2c(c1)C(=O)c1cc(C(=O)NCCN)ccc1C2=O`: 3.3 °C, 12.9 °C and 14.5 µM.
For `O=C(CCN1CCCC1)Nc1ccc2c(c1)C(=O)c1ccc(NC(=O)CCN3CCCC3)cc1C2=O`, the ΔTm in the experiment filed under Homo sapiens [1] was 5.9 °C; in the experiment listed under Homo sapiens [2], 19.2 °C. Further, the EC50 in experiment [3] was determined as 2.5 µM.
